# ChEMBL document CHEMBL4610112, “Novel Pyrrolopyridone Bromodomain and Extra-Terminal Motif (BET) Inhibitors Effective in Endocrine-Resistant ER+ Breast Cancer with Acquired Resistance to Fulvestrant and Palbociclib” (J Med Chem, 2020)
# Columns and labels:
# [1] = target: CYP2A6 (Homo sapiens, UniProt P11509); assay: Inhibition of human CYP2A6 at 10 uM; assay type: ADME
# [2] = system: MCF7:TAM1; assay: Antitumor activity against human MCF7:TAM1 cells xenografted in ovariectomized athymic Nude-Foxn1 mouse assessed as tumor growth inhibition at 30 mg/kg/day, po administered via gavage for 4 weeks relative to control; assay type: functional; conditions: 672 h, read-out: TGI
# How it was run: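 MCF-7:Tam1 tumours established in 4–6 week old female ovariectomized athymic nude mice given daily tamoxifen 1.5 mg/mouse. […] Fulvestrant 1 (mg/mouse)/week sc. Tumour volume measured weekly by calipers as length × width² × π/6.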
# [3] = Oral bioavailability in CD1 mouse at 30 mg/kg by LC-MS/MS analysis; assay type: ADME, organism-based; conditions: in vivo
# How it was run: (§1)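 HCl salt dosed to CD1 mice in 30% PEG400/70% (10% HP-β-CD in water) (v/v), at 1 mg/mL for iv (5 mg/kg) or 3 mg/mL for oral gavage (30 mg/kg). Blood sampled at 0, 0.0833 (iv only), 0.25, 0.5, 1, 2, 4, 8 and 24 h, n = 3 per time point. Plasma levels measured by LC/MS/MS.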
# [4] = Volume of distribution at steady state in CD1 mouse at 5 mg/kg, iv by LC-MS/MS analysis; assay type: ADME, organism-based; conditions: in vivo; how it was run: as §1
# [5] = target: CYP3A4 (Homo sapiens, UniProt P08684); assay: Inhibition of human CYP3A4 at 10 uM; assay type: ADME
# Chain of CYP3A4 (P08684 whole entry): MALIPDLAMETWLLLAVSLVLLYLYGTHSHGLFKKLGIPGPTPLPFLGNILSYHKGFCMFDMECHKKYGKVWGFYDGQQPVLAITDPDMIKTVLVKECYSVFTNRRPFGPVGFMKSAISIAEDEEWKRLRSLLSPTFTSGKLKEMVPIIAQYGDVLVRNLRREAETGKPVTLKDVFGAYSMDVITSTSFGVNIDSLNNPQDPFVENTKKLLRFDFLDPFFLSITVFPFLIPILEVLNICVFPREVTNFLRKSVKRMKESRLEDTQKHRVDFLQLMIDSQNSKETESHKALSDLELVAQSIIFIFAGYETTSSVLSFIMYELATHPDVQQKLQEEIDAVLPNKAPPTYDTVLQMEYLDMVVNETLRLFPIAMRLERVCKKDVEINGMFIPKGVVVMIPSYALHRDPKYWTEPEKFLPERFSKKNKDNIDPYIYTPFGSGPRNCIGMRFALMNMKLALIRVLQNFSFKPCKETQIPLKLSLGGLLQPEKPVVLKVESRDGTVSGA
# [6] = Cmax in CD1 mouse at 30 mg/kg, po by LC-MS/MS analysis; assay type: ADME, organism-based; design: dose 30 mg/kg, route oral; conditions: in vivo
# How it was run: (§2)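 HCl salt dosed to CD1 mice iv (1 mg/mL) or by oral gavage (3 mg/mL) in 30% PEG400/70% (10% HP-β-CD in water) (v/v). Blood sampled at 0, 0.0833 (iv only), 0.25, 0.5, 1, 2, 4, 8 and 24 h, n = 3 per time point. Plasma levels measured by LC/MS/MS.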
# [7] = Protein binding in plasma (unknown origin); assay type: ADME, cell-free; conditions: human
# How it was run: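 Protein binding reported as percent bound, ketoconazole as reference compound. Run by a contract lab.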
# [8] = Clearance in CD1 mouse at 5 mg/kg, iv by LC-MS/MS analysis; assay type: ADME, organism-based; conditions: in vivo; how it was run: as §2
# [9] = Toxicity in human MCF7:TAM1 cells xenografted ovariectomized athymic Nude-Foxn1 mouse assessed as adverse sign t at 50 mg/kg/day, po administered via gavage for 4 weeks; assay type: organism-based; conditions: in vivo, 672 h
# How it was run: (§3)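 MCF-7:TAM1 tumors established in 4–6-week-old female ovariectomized athymic nude mice (nude/Foxn1) given tamoxifen 1.5 mg/mouse daily. […] Body weight tracked against pretreatment, with overt toxicity signs observed. Vehicle and tamoxifen (1.5 mg/mouse/day po) groups as comparators.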
# [10] = Half life in human hepatocytes; assay type: ADME, cell-based, Hepatocyte
# [11] = Toxicity in human MCF7:TAM1 cells xenografted ovariectomized athymic Nude-Foxn1 mouse assessed as effect on body weight at 50 mg/kg/day, po administered via gavage for 4 weeks; assay type: organism-based; conditions: in vivo, 672 h; how it was run: as §3
# [12] = target: CYP2C19 (Homo sapiens, UniProt P33261); assay: Inhibition of human CYP2C19 at 10 uM; assay type: ADME
# Chain of CYP2C19 (P33261 whole entry): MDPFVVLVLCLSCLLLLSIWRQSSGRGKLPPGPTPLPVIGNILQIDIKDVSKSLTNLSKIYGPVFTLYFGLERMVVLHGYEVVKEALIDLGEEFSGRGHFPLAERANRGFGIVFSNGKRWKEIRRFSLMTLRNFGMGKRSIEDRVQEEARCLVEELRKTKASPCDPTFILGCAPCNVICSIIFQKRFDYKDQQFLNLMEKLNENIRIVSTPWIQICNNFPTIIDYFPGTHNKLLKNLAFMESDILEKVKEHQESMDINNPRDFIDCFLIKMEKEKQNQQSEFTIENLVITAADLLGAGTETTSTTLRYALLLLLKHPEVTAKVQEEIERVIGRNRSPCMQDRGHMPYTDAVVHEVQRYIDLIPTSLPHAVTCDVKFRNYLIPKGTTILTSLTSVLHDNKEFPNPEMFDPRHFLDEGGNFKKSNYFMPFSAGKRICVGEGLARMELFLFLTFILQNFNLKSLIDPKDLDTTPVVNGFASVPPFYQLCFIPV
# [13] = target: Voltage-gated inwardly rectifying potassium channel KCNH2 (Homo sapiens, UniProt Q12809); assay: Inhibition of human ERG stably expressed in HEK293 cells; assay type: cell-based
# Chain of Voltage-gated inwardly rectifying potassium channel KCNH2 (Q12809 whole entry): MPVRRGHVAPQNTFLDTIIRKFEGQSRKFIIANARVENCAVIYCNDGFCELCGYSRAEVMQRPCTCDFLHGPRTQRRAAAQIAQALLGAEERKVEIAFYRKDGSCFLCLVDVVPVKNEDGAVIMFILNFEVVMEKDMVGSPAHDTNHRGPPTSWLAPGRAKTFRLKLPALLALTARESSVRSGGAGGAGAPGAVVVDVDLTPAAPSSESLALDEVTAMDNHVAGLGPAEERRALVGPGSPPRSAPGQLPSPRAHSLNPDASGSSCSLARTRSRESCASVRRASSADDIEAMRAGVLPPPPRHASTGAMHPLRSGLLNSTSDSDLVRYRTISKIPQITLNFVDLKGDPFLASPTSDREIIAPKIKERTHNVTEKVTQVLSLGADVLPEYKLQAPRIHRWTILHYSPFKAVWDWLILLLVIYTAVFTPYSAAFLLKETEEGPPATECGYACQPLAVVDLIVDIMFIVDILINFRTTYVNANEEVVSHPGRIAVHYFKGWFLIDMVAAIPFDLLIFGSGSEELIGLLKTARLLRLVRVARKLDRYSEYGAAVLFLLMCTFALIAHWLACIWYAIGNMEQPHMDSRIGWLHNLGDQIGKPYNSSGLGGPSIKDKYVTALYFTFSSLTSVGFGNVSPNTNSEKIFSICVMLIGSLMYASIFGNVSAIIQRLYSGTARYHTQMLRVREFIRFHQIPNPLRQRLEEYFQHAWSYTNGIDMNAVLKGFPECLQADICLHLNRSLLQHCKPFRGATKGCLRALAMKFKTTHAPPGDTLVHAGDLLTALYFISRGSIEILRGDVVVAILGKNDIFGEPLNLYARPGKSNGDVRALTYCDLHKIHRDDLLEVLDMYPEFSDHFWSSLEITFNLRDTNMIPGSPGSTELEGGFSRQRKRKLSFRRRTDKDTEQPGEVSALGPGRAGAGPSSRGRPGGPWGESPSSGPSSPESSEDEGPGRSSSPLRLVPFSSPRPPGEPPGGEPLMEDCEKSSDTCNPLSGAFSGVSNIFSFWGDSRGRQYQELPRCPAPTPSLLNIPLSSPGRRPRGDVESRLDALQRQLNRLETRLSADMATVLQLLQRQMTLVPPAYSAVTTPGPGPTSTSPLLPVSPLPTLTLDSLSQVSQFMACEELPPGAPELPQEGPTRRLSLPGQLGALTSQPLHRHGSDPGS
# How it was run: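 hERG inhibition measured in HEK293 cells stably transfected with the hERG gene, IC50 determined, dofetilide as positive control. Run by a contract lab.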
# [14] = Tmax in CD1 mouse at 30 mg/kg, po by LC-MS/MS analysis; assay type: ADME, organism-based; conditions: in vivo; how it was run: as §1
# [15] = Induction of thrombocytopenia in Sprague-Dawley rat assessed as platelet count […] at 25 mg/kg, po administered via gavage daily for 10 days (reference value: […]); assay type: organism-based; conditions: in vivo, 240 h
# [16] = Kinetic solubility of the compound in pH 7.4 PBS buffer; assay type: physicochemical; conditions: read-out: Kinetic_solubility
# How it was run: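 Kinetic solubility in PBS at pH 7.4, progesterone as reference compound. Run by a contract lab.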
# [17] = AUC in CD1 mouse at 5 mg/kg, iv by LC-MS/MS analysis; assay type: ADME, organism-based; conditions: in vivo; how it was run: as §2
# [18] = Half life in CD1 mouse at 5 mg/kg, iv by LC-MS/MS analysis; assay type: ADME, organism-based; conditions: in vivo; how it was run: as §2
# [19] = target: CYP2C8 (Homo sapiens, UniProt P10632); assay: Inhibition of human CYP2C8 at 10 uM; assay type: ADME
# Chain of CYP2C8 (P10632 whole entry): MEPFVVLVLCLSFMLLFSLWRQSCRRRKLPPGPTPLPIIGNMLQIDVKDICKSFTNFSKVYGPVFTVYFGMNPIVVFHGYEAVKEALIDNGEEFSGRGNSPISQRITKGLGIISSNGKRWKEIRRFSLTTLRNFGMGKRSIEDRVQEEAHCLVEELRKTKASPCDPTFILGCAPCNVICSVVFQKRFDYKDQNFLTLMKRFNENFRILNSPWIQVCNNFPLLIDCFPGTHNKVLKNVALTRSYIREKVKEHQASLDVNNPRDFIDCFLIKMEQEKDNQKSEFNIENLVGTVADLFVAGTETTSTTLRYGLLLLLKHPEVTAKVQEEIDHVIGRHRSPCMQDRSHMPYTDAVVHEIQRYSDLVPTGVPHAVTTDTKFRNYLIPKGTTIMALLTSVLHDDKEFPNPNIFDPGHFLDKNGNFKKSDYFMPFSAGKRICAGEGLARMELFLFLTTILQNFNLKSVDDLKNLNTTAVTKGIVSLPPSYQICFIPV
# [20] = Half life in CD1 mouse at 30 mg/kg, po by LC-MS/MS analysis; assay type: ADME, organism-based; conditions: in vivo; how it was run: as §2
# [21] = AUC in CD1 mouse at 30 mg/kg, po by LC-MS/MS analysis; assay type: ADME, organism-based; conditions: in vivo; how it was run: as §2
# [22] = target: CYP1A2 (Homo sapiens, UniProt P05177); assay: Inhibition of human CYP1A2 at 10 uM; assay type: ADME
# Chain of CYP1A2 (P05177 whole entry): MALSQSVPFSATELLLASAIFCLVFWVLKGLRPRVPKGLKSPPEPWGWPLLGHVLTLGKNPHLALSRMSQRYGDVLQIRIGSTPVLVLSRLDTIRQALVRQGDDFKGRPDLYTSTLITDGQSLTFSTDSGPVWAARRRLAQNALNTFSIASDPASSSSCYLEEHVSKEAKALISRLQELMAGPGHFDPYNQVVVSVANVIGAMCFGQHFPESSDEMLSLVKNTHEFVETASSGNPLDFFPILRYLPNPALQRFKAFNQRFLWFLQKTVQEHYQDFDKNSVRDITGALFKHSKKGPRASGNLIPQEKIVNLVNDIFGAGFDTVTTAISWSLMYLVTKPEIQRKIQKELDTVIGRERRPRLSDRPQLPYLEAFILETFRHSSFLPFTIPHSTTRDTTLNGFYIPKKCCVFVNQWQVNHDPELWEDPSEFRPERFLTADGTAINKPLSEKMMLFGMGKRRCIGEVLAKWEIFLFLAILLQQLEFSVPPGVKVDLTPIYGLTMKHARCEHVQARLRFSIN
# [23] = target: CYP2C9 (Homo sapiens, UniProt P11712); assay: Inhibition of human CYP2C9 at 10 uM; assay type: ADME
# Chain of CYP2C9 (P11712 whole entry): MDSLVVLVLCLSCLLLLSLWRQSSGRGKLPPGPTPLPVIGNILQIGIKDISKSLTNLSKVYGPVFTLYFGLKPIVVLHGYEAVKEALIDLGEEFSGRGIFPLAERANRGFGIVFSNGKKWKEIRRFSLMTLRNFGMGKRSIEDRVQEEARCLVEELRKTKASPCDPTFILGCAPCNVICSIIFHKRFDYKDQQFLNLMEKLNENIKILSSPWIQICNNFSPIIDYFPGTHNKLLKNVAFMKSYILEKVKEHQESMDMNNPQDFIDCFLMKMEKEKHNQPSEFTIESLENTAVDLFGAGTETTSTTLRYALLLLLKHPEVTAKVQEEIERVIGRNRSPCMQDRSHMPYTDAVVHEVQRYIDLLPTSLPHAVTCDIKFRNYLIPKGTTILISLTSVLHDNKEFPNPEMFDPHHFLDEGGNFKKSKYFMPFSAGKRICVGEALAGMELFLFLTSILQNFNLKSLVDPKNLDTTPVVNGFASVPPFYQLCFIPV
# [24] = Intrinsic clearance in human hepatocytes assessed per million cells; assay type: ADME, cell-based, Hepatocyte; conditions: read-out: CLH
# [25] = target: CYP2D6 (Homo sapiens, UniProt P10635); assay: Inhibition of human CYP2D6 at 10 uM; assay type: ADME
# Chain of CYP2D6 (P10635 whole entry): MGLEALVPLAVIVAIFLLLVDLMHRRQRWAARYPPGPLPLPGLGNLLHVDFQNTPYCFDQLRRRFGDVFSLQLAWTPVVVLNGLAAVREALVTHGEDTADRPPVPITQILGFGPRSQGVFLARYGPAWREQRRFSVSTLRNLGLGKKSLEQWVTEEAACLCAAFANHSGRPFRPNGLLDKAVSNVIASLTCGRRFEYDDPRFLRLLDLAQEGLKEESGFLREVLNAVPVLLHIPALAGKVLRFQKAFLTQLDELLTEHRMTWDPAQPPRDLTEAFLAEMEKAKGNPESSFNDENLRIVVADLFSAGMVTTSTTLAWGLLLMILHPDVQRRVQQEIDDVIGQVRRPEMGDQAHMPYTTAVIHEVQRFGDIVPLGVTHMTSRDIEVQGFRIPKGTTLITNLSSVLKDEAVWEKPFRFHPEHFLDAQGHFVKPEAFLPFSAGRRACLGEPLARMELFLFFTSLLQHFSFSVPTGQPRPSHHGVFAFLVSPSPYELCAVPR
# Chain of CYP2A6 (P11509 whole entry): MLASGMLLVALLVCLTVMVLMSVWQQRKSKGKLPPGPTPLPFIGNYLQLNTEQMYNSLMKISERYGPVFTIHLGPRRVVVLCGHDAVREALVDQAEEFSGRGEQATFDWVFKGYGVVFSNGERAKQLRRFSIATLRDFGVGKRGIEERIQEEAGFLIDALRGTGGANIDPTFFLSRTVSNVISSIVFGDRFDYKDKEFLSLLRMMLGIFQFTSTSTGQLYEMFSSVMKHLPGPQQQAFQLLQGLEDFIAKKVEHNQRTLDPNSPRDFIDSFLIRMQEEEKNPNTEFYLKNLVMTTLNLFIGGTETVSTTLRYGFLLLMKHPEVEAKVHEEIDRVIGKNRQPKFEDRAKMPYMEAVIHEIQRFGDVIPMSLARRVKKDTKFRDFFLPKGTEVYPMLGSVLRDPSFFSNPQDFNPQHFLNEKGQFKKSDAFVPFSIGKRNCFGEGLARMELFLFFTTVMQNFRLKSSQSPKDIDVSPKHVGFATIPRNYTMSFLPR
structure (smiles),measurement,setting,value
CCS(=O)(=O)Nc1cc(-c2cn(C)c3c(=O)[nH]ccc23)cc2c1ccn2C(C)(c1ccccn1)c1ccccn1.Cl,inhibition at 10 µM,[1],7.47%
same,inhibition in vivo at 30 mg/kg/day,[2],106%
same,F,[3],49%
same,Vdss,[4],1.49 L/kg
same,inhibition at 10 µM,[5],50.6%
same,Cmax,[6],3090 ng/mL
same,PPB,[7],97.98%
same,clearance,[8],25.5 mL/min/kg
same,Activity,[9],Non-Toxic
same,t1/2,[10],3.37 h
same,Activity,[11],Non-Toxic
same,inhibition at 10 µM,[12],31.8%
same,IC50,[13],29.3 µM
same,Tmax,[14],0.25 h
same,platelet count,[15],1050 10^3/µL
same,solubility kinetic,[16],73.4 µM
same,AUC,[17],3208 ng·h/mL
same,t1/2,[18],1.95 h
same,inhibition at 10 µM,[19],84.2%
same,t1/2,[20],2.9 h
same,AUC,[21],9598 ng·h/mL
same,inhibition at 10 µM,[22],2.29%
same,inhibition at 10 µM,[23],30.7%
same,hepatocyte CLint,[24],6.86 µL/min/1e6 cells
same,inhibition at 10 µM,[25],14.5%
